ChEMBL document CHEMBL1687738, “Effect of Candida glabrata FKS1 and FKS2 mutations on echinocandin sensitivity and kinetics of 1,3-beta-D-glucan synthase: implication for the existing susceptibility breakpoint” (Antimicrob Agents Chemother, 2009)
≈ marks a conversion by molar mass, not a printed value. Starred links: 1 amine or outer side, 2 acyl side, 3 side chain; linkers in the order of their positions; H or OH if unused. Positions of bridges follow the written chain, without caps; N, C: chain ends. Non-standard residues stand in square brackets, D forms with d. Residues, ends and D or L forms follow the SMILES beside them. *: point of attachment. pTerphenylCO(4''-OnC5H11) = CCCCCOc1ccc(-c2ccc(-c3ccc(C(=O)*)cc3)cc2)cc1; Orn(4R-OH,5R-OH) = O=C([C@H](C[C@@H](O)[C@@H](O)N[*:3])N[*:1])[*:2]; hTyr(3S-OH,4S-OH) = N[C@H](C(=O)O)[C@H](O)[C@@H](O)c1ccc(O)cc1; Pro(3S-OH,4S-Me) = C[C@H]1CN[C@H](C(=O)O)[C@H]1O; Hyp = O=C(O)[C@@H]1C[C@@H](O)CN1

How the values were obtained:
[1] = Inhibition of Candida glabrata isolate 42971 1,3-beta-D-glucan synthase Fks1p D632Y mutant/Fks2p R1377STOP mutant; set-up: species or system Nakaseomyces glabratus
How it was run: (§1)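 Cells grown in YPD broth at 35°C with vigorous shaking to early stationary phase. Membrane protein extracted and glucan synthase partially purified by product entrapment. Filtration polymerization assay measured [3H]glucose incorporation into product, started by adding enzyme. Echinocandin serial dilutions spanned 0.01–10,000 ng/ml, with 1% DMSO controls for anidulafungin. IC50 from variable-slope sigmoidal fit.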

1,3-beta-glucan synthase [2] = target: 1,3-beta-glucan synthase (Candida glabrata, UniProt F5BCZ9, W1375L); test: Inhibition of Candida glabrata isolate 5416 1,3-beta-D-glucan synthase wild type Fks1p/Fks2p W1375L mutant; set-up: species or system Nakaseomyces glabratus; how it was run: as §1
Nakaseomyces glabratus [3] = test: Antifungal activity against Candida glabrata isolate 5416 expressing wild type Fks1p and Fks2p W1375L mutant by CLSI method in presence of 50% human serum; assay type: functional
How it was run: (§2)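 Broth microdilution MIC per CLSI M27-A3 in RPMI 1640 supplemented with 50% serum. Caspofungin and micafungin stocks in sterile water; anidulafungin stock in 100% DMSO; stocks kept at −86°C.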

1,3-beta-glucan synthase [4] = target: 1,3-beta-glucan synthase (Candida glabrata, UniProt F5BCZ9, S663P); test: Inhibition of Candida glabrata isolate 3830 1,3-beta-D-glucan synthase wild type Fks1p/Fks2p S663P mutant; set-up: species or system Nakaseomyces glabratus; how it was run: as §1
1,3-beta-glucan synthase (Candida glabrata, UniProt F5BCZ9, S663P), sequence (F5BCZ9 entry or part of it S663P): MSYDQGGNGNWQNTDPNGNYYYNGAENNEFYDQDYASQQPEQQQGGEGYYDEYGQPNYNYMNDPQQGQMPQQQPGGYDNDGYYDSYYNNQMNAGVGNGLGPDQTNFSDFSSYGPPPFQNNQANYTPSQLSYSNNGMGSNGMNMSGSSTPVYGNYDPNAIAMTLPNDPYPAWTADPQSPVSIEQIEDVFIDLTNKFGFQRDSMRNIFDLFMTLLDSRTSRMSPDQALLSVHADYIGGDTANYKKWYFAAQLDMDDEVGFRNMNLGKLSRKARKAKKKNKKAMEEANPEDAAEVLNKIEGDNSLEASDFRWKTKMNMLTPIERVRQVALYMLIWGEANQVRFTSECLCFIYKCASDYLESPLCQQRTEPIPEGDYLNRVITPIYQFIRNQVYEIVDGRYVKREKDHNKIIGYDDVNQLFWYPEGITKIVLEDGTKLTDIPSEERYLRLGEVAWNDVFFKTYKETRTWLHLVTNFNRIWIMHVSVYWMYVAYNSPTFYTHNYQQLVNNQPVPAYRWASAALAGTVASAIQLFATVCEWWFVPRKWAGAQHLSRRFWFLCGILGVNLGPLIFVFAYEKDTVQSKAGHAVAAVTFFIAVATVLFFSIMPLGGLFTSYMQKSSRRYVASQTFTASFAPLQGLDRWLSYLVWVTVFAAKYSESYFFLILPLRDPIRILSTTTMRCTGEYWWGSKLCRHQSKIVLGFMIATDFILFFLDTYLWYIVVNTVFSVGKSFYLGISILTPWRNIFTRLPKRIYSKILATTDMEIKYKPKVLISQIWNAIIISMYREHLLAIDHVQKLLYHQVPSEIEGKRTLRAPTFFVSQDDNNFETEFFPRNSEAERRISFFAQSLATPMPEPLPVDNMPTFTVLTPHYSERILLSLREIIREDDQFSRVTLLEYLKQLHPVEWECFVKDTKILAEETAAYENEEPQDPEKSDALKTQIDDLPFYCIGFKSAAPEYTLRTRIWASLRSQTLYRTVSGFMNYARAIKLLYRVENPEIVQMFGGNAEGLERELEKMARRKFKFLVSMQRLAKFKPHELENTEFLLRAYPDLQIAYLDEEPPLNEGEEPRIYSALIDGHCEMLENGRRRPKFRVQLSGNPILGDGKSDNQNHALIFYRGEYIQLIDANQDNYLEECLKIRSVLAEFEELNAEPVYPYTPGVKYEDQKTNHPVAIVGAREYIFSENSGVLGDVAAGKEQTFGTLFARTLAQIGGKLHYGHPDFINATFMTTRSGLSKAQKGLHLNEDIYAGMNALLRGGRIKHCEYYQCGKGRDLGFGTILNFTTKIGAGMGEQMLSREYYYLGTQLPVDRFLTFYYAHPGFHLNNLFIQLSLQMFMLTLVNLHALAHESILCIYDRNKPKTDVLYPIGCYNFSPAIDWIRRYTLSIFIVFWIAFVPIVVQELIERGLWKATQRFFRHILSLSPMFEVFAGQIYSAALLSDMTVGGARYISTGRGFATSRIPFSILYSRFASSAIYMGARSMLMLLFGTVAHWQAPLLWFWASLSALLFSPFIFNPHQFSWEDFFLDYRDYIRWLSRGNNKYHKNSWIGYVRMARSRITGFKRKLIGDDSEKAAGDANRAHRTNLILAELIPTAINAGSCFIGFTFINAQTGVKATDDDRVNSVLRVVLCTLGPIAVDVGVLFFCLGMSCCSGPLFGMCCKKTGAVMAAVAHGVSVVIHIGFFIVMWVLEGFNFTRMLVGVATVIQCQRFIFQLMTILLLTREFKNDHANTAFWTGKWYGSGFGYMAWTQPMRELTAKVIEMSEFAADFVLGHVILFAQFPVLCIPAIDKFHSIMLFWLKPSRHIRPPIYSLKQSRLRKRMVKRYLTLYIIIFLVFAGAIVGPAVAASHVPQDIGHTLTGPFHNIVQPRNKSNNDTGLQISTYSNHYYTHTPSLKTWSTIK

Nakaseomyces glabratus [5] = test: Antifungal activity against Candida glabrata isolate 5847 expressing Fks1p S629P mutant and wild type Fks2p by CLSI method; assay type: functional
How it was run: (§3)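 Broth microdilution MIC per CLSI M27-A3 in RPMI 1640 medium without serum. Caspofungin and micafungin stocks in sterile water; anidulafungin stock in 100% DMSO; stocks kept at −86°C.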

Nakaseomyces glabratus [6] = test: Antifungal activity against Candida glabrata isolate 42031 expressing wild type Fks1p and Fks2p D666E mutant by CLSI method; assay type: functional; how it was run: as §3
Nakaseomyces glabratus [7] = test: Antifungal activity against Candida glabrata isolate 41026 expressing wild type Fks1p and Fks2p F659S mutant by CLSI method; assay type: functional; how it was run: as §3
[8] = target: 1,3-beta-glucan synthase component FKS1 (Candida glabrata, UniProt E2GKZ4, F625S); test: Inhibition of Candida glabrata isolate 42997 1,3-beta-D-glucan synthase Fks1p F625S mutant/wild type Fks2p; set-up: species or system Nakaseomyces glabratus; how it was run: as §1
Nakaseomyces glabratus [9] = test: Antifungal activity against Candida glabrata isolate 234 expressing wild type Fks1p and Fks2p F659V mutant by CLSI method in presence of 50% human serum; assay type: functional; how it was run: as §2
Nakaseomyces glabratus [10] = test: Antifungal activity against Candida glabrata isolate 218 expressing wild type Fks1p and Fks2p by CLSI method; assay type: functional; how it was run: as §3
Nakaseomyces glabratus [11] = test: Antifungal activity against Candida glabrata isolate 42997 expressing Fks1p F625S mutant and wild type Fks2p by CLSI method in presence of 50% human serum; assay type: functional; how it was run: as §2
Nakaseomyces glabratus [12] = test: Antifungal activity against Candida glabrata isolate 42971 expressing Fks1p D632Y mutant and Fks2p R1377STOP mutant by CLSI method; assay type: functional; how it was run: as §3
[13] = target: 1,3-beta-glucan synthase component FKS1 (Candida glabrata, UniProt E2GKZ4, D632G); test: Inhibition of Candida glabrata isolate 21900 1,3-beta-D-glucan synthase Fks1p D632G mutant/wild type Fks2p; set-up: species or system Nakaseomyces glabratus; how it was run: as §1
Nakaseomyces glabratus [14] = test: Antifungal activity against Candida glabrata isolate 31498 expressing wild type Fks1p and Fks2p F659 deletion mutant by CLSI method in presence of 50% human serum; assay type: functional; how it was run: as §2
Nakaseomyces glabratus [15] = test: Antifungal activity against Candida glabrata isolate 51916 expressing wild type Fks1p and Fks2p P667T mutant by CLSI method in presence of 50% human serum; assay type: functional; how it was run: as §2
1,3-beta-glucan synthase [16] = target: 1,3-beta-glucan synthase (Candida glabrata, UniProt F5BCZ9, P667T); test: Inhibition of Candida glabrata isolate 51916 1,3-beta-D-glucan synthase wild type Fks1p/Fks2p P667T mutant; set-up: species or system Nakaseomyces glabratus; how it was run: as §1
Nakaseomyces glabratus [17] = test: Antifungal activity against Candida glabrata isolate 42031 expressing wild type Fks1p and Fks2p D666E mutant by CLSI method in presence of 50% human serum; assay type: functional; how it was run: as §2
1,3-beta-glucan synthase [18] = target: 1,3-beta-glucan synthase (Candida glabrata, UniProt F5BCZ9, D666E); test: Inhibition of Candida glabrata isolate 42031 1,3-beta-D-glucan synthase wild type Fks1p/Fks2p D666E mutant; set-up: species or system Nakaseomyces glabratus; how it was run: as §1
1,3-beta-glucan synthase (Candida glabrata, UniProt F5BCZ9, D666E), sequence (F5BCZ9 entry or part of it D666E): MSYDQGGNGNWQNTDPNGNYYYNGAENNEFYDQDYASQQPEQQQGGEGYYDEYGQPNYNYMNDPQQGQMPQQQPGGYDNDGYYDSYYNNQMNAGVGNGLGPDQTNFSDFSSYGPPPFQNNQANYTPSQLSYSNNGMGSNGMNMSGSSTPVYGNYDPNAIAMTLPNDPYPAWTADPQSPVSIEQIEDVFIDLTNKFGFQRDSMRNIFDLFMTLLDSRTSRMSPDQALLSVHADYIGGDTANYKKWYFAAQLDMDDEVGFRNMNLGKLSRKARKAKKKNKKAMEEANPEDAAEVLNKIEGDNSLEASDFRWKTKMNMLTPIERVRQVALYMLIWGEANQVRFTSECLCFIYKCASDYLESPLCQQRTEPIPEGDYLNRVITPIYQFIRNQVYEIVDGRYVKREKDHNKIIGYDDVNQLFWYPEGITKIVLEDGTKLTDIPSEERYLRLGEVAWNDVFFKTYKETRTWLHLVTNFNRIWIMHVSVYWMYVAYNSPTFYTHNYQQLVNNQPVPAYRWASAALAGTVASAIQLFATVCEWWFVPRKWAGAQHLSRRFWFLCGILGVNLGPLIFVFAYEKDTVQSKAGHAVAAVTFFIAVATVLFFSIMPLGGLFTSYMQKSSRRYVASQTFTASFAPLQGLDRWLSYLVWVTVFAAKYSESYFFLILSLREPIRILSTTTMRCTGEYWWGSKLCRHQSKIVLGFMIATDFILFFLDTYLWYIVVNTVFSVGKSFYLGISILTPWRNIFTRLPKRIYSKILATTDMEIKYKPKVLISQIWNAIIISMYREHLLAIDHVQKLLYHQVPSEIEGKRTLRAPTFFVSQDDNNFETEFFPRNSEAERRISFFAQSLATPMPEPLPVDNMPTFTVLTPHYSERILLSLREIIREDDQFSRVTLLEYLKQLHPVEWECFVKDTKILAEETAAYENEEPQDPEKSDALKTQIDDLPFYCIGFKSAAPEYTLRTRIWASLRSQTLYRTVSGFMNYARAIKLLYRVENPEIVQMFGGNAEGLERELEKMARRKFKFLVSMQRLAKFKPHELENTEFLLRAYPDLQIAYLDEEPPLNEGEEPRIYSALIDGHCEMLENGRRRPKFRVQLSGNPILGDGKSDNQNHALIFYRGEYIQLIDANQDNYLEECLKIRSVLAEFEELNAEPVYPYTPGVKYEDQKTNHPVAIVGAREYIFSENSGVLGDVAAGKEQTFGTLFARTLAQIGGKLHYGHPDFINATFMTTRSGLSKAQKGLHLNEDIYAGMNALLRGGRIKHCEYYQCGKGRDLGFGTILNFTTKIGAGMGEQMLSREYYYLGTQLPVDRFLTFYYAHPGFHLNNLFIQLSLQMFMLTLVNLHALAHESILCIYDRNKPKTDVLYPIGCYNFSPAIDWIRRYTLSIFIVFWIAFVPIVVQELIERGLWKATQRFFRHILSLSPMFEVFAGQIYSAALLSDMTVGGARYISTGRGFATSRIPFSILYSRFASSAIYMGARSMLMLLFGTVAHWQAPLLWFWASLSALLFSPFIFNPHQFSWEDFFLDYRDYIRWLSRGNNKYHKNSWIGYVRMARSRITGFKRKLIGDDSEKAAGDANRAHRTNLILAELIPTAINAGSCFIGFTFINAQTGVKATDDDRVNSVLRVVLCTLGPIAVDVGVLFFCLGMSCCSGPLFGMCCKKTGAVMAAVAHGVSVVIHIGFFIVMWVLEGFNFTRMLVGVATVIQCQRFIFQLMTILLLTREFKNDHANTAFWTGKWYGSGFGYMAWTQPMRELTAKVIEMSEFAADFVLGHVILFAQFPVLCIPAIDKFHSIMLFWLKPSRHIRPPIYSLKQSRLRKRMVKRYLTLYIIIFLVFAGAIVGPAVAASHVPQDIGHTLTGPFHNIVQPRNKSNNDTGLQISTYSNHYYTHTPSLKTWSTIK

Nakaseomyces glabratus [19] = test: Antifungal activity against Candida glabrata isolate 3830 expressing wild type Fks1p and Fks2p S663P mutant by CLSI method; assay type: functional; how it was run: as §3
[20] = Inhibition of Candida glabrata isolate 3168 wild type 1,3-beta-D-glucan synthase; set-up: species or system Nakaseomyces glabratus; how it was run: as §1
Nakaseomyces glabratus [21] = test: Antifungal activity against Candida glabrata isolate 218 expressing wild type Fks1p and Fks2p by CLSI method in presence of 50% human serum; assay type: functional; how it was run: as §2
Nakaseomyces glabratus [22] = test: Antifungal activity against Candida glabrata isolate 3169 expressing Fks1p D632E mutant and wild type Fks2p by CLSI method in presence of 50% human serum; assay type: functional; how it was run: as §2
Nakaseomyces glabratus [23] = test: Antifungal activity against Candida glabrata ATCC 90030 expressing wild type Fks1p and Fks2p by CLSI method; assay type: functional
How it was run: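 Broth microdilution MIC per CLSI M27-A3 in RPMI 1640 medium, also run in RPMI 1640 with 50% serum. Wild-type control strain. Caspofungin and micafungin dissolved in sterile distilled water and anidulafungin in 100% DMSO; stock solutions stored at −86°C. Geometric means used to compare MICs.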

Nakaseomyces glabratus [24] = test: Antifungal activity against Candida glabrata isolate 3168 expressing wild type Fks1p and Fks2p by CLSI method; assay type: functional; how it was run: as §3
[25] = Inhibition of Candida glabrata isolate 218 wild type 1,3-beta-D-glucan synthase; set-up: species or system Nakaseomyces glabratus; how it was run: as §1
Nakaseomyces glabratus [26] = test: Antifungal activity against Candida glabrata isolate 41400 expressing wild type Fks1p and Fks2p D666G mutant by CLSI method in presence of 50% human serum; assay type: functional; how it was run: as §2
Nakaseomyces glabratus [27] = test: Antifungal activity against Candida glabrata ATCC 90030 expressing wild type Fks1p and Fks2p by CLSI method in presence of 50% human serum; assay type: functional; how it was run: as §2
Nakaseomyces glabratus [28] = test: Antifungal activity against Candida glabrata isolate 21900 expressing Fks1p D632G mutant and wild type Fks2p by CLSI method; assay type: functional
1,3-beta-glucan synthase [29] = target: 1,3-beta-glucan synthase (Candida glabrata, UniProt F5BCZ9, F659V); test: Inhibition of Candida glabrata isolate 234 1,3-beta-D-glucan synthase wild type Fks1p/Fks2p F659V mutant; set-up: species or system Nakaseomyces glabratus; how it was run: as §1
Nakaseomyces glabratus [30] = test: Antifungal activity against Candida glabrata isolate 234 expressing wild type Fks1p and Fks2p F659V mutant by CLSI method; assay type: functional; how it was run: as §3
Nakaseomyces glabratus [31] = test: Antifungal activity against Candida glabrata isolate 41400 expressing wild type Fks1p and Fks2p D666G mutant by CLSI method; assay type: functional; how it was run: as §3
Nakaseomyces glabratus [32] = test: Antifungal activity against Candida glabrata isolate 42971 expressing Fks1p D632Y mutant and Fks2p R1377STOP mutant by CLSI method in presence of 50% human serum; assay type: functional; how it was run: as §2
Nakaseomyces glabratus [33] = test: Ratio of IC50 for Candida glabrata wild type 1,3-beta-glucan synthase to IC50 for Candida glabrata 1,3-beta-glucan synthase mutant
Nakaseomyces glabratus [34] = test: Antifungal activity against Candida glabrata isolate 3830 expressing wild type Fks1p and Fks2p S663P mutant by CLSI method in presence of 50% human serum; assay type: functional; how it was run: as §2

SMILES | IC50 [1] | IC50 (1,3-beta-glucan synthase [2]) | MIC (Nakaseomyces glabratus [3]) | IC50 (1,3-beta-glucan synthase [4]) | MIC (Nakaseomyces glabratus [5]) | MIC (Nakaseomyces glabratus [6]) | MIC (Nakaseomyces glabratus [7]) | IC50 [8] | MIC (Nakaseomyces glabratus [9]) | MIC (Nakaseomyces glabratus [10]) | MIC (Nakaseomyces glabratus [11]) | MIC (Nakaseomyces glabratus [12]) | IC50 [13] | MIC (Nakaseomyces glabratus [14]) | MIC (Nakaseomyces glabratus [15]) | IC50 (1,3-beta-glucan synthase [16]) | MIC (Nakaseomyces glabratus [17]) | IC50 (1,3-beta-glucan synthase [18]) | MIC (Nakaseomyces glabratus [19]) | IC50 [20] | further results
CCCCCOc1ccc(-c2ccc(-c3ccc(C(=O)N[C@H]4C[C@@H](O)[C@@H](O)NC(=O)[C@@H]5[C@@H](O)[C@@H](C)CN5C(=O)[C@H]([C@@H](C)O)NC(=O)[C@H]([C@H](O)[C@@H](O)c5ccc(O)cc5)NC(=O)[C@@H]5C[C@@H](O)CN5C(=O)[C@H]([C@@H](C)O)NC4=O)cc3)cc2)cc1 [ANIDULAFUNGIN] ({pTerphenylCO(4''-OnC5H11)}-[Orn(4R-OH,5R-OH)]T[Hyp][hTyr(3S-OH,4S-OH)]T[Pro(3S-OH,4S-Me)]; lactam 1-C) | 2.5435 µg/mL (≈ 2.23 µM) | 74.7 nM | 4 µg/mL | 3510 nM | 4 µg/mL (≈ 3.51 µM) | 1 µg/mL (≈ 0.877 µM) | 4 µg/mL (≈ 3.51 µM) | 97 nM | 8 µg/mL | 0.06 µg/mL (≈ 0.0526 µM) | 8 µg/mL | 4 µg/mL (≈ 3.51 µM) | 89.3 nM | 8 µg/mL | 8 µg/mL | 87.3 nM | 4 µg/mL | 112 nM | 1 µg/mL (≈ 0.877 µM) | 0.00158 µg/mL (≈ 0.00139 µM) | MIC (Nakaseomyces glabratus [21]): 0.5 µg/mL; MIC (Nakaseomyces glabratus [22]): 8 µg/mL; MIC (Nakaseomyces glabratus [23]): 0.06 µg/mL (≈ 0.0526 µM); MIC (Nakaseomyces glabratus [24]): 0.03 µg/mL (≈ 0.0263 µM); IC50 [25]: 0.00125 µg/mL (≈ 0.0011 µM); MIC (Nakaseomyces glabratus [26]): 8 µg/mL; MIC (Nakaseomyces glabratus [27]): 0.5 µg/mL; MIC (Nakaseomyces glabratus [28]): 1 µg/mL (≈ 0.877 µM); IC50 (1,3-beta-glucan synthase [29]): 75.9 nM; MIC (Nakaseomyces glabratus [30]): 1 µg/mL (≈ 0.877 µM); MIC (Nakaseomyces glabratus [31]): 2 µg/mL (≈ 1.75 µM); MIC (Nakaseomyces glabratus [32]): 8 µg/mL; Ratio IC50 (Nakaseomyces glabratus [33]): 54; MIC (Nakaseomyces glabratus [34]): 8 µg/mL
CC[C@H](C)C[C@H](C)CCCCCCCCC(=O)N[C@H]1C[C@@H](O)[C@@H](NCCN)NC(=O)[C@@H]2[C@@H](O)CCN2C(=O)[C@H]([C@H](O)CCN)NC(=O)[C@H]([C@H](O)[C@@H](O)c2ccc(O)cc2)NC(=O)[C@@H]2C[C@@H](O)CN2C(=O)[C@H]([C@@H](C)O)NC1=O [CASPOFUNGIN] | 5.2485 µg/mL (≈ 4.8 µM) | 556 nM | 8 µg/mL | 4680 nM | 8 µg/mL (≈ 7.32 µM) | 4 µg/mL (≈ 3.66 µM) | 16 µg/mL (≈ 14.6 µM) | 638 nM | 8 µg/mL | 0.12 µg/mL (≈ 0.11 µM) | 8 µg/mL | 8 µg/mL (≈ 7.32 µM) | 692 nM | 8 µg/mL | 8 µg/mL | 152 nM | 8 µg/mL | 236 nM | 16 µg/mL (≈ 14.6 µM) | 0.00179 µg/mL (≈ 0.00164 µM) | MIC (Nakaseomyces glabratus [21]): 0.25 µg/mL; MIC (Nakaseomyces glabratus [22]): 8 µg/mL; MIC (Nakaseomyces glabratus [23]): 0.06 µg/mL (≈ 0.0549 µM); MIC (Nakaseomyces glabratus [24]): 0.06 µg/mL (≈ 0.0549 µM); IC50 [25]: 0.00311 µg/mL (≈ 0.00284 µM); MIC (Nakaseomyces glabratus [26]): 8 µg/mL; MIC (Nakaseomyces glabratus [27]): 0.12 µg/mL; MIC (Nakaseomyces glabratus [28]): 4 µg/mL (≈ 3.66 µM); IC50 (1,3-beta-glucan synthase [29]): 105 nM; MIC (Nakaseomyces glabratus [30]): 4 µg/mL (≈ 3.66 µM); MIC (Nakaseomyces glabratus [31]): 4 µg/mL (≈ 3.66 µM); MIC (Nakaseomyces glabratus [32]): 8 µg/mL; Ratio IC50 (Nakaseomyces glabratus [33]): 267; MIC (Nakaseomyces glabratus [34]): 16 µg/mL
